Source: ChEMBL document CHEMBL3046444, “Antiproliferative activity and synthesis of 8-prenylnaringenin derivatives by demethylation of 7-O- and 4'-O-substituted isoxanthohumols” (2012)
≈ marks a conversion by molar mass, not a printed value. Calls of active or inactive are those of the source. The calls are words filed in the database; no cut-off is given here.

What was measured:
Format in all cases: functional
[1] = system: HT-29; test: Antiproliferative activity against Homo sapiens (human) HT-29 cells after 72 hr by SRB assay; details: for IC50: HT-29, 72 h, read-out: ID50 (the source's name)
Procedure, shortened: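 HT-29 colon adenocarcinoma cells were plated at 10^5/ml in RPMI 1640/Opti-MEM (1:1) with 5% FBS, antibiotics, 1 mM pyruvate and 2 mM glutamine. Test agents (0.1–100 μg/ml, solvent-matched controls) were added after 24 h and left for 72 h. Cells were TCA-fixed and stained 30 min with 0.4% SRB in 1% acetic acid, dye extracted with 10 mM Tris, OD 540 nm. Triplicates, 3–5 experiments; ID50 (μg/ml).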

[2] = system: CCRF-CEM; test: Antiproliferative activity against Homo sapiens (human) CCRF-CEM cells after 72 hr by MTT assay; details: for IC50: read-out: ID50 (the source's name)
Procedure, shortened: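 Human leukemia CCRF/CEM cells seeded at 10^5/ml in RPMI 1640 with 10% FBS, penicillin/streptomycin and 2 mM L-glutamine at 37°C, 5% CO2. Compounds were added after 24 h at 0.1–100 μg/ml, with acetone or ethanol vehicle controls, and exposure ran 72 h. MTT was given for 4 h, formazan solubilized in SDS/DMF for 24 h, and read at 570 nm. Triplicates, 3–5 repeats; ID50 in μg/ml vs untreated.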

[3] = system: MCF7; test: Antiproliferative activity against Homo sapiens (human) MCF7 cells after 72 hr by SRB assay; details: for IC50: MCF7, 72 h, read-out: ID50 (the source's name)
Procedure, shortened: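 MCF-7 breast cancer cells at 10^5/ml in Eagle's medium with 10% FBS, antibiotics, 2 mM glutamine, 1.0 mM pyruvate, 1% amino acids and 0.8 mg/l insulin, 37°C, 5% CO2. After 24 h, compounds at 0.1–100 μg/ml (acetone/ethanol controls) were added for 72 h. SRB read-out: cold 50% TCA fixation, 0.4% SRB stain, Tris extraction, 540 nm. Triplicates, repeated 3–5 times; 50% proliferation inhibition dose (ID50, μg/ml).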

IC50 [1] | IC50 [2] | IC50 [3] | SMILES | ID50 [1] | ID50 [2] | ID50 [3]
8.2 µg/mL (≈ 16.6 µM) | 4.3 µg/mL (≈ 8.69 µM) | 7.1 µg/mL (≈ 14.4 µM) | CCCCCOc1ccc([C@@H]2CC(=O)c3c(OC)cc(OCCCCC)c(CC=C(C)C)c3O2)cc1 [7,4'-DI-O-N-PENTYL-8-ISOXANTHOHUMOL] | – | – | –
32.1 µg/mL (≈ 73.2 µM) | 23.3 µg/mL (≈ 53.1 µM) | 16.9 µg/mL (≈ 38.5 µM) | COc1cc(OC(C)=O)c(CC=C(C)C)c2c1C(=O)C[C@@H](c1ccc(OC(C)=O)cc1)O2 [7,4'-DI-O-ACETYLISOXANTHOHUMOL] | – | – | –
6 µg/mL (≈ 15.7 µM) | 5 µg/mL (≈ 13.1 µM) | 6.6 µg/mL (≈ 17.3 µM) | COc1ccc([C@@H]2CC(=O)c3c(OC)cc(OC)c(CC=C(C)C)c3O2)cc1 [7,4'-DI-O-METHYLISOXANTHOHUMOL] | – | – | –
6.9 µg/mL (≈ 16.3 µM) | 5.4 µg/mL (≈ 12.7 µM) | 8.3 µg/mL (≈ 19.6 µM) | CCCCCOc1cc(OC)c2c(c1CC=C(C)C)O[C@H](c1ccc(O)cc1)CC2=O [7-O-N-PENTYLISOXANTHOHUMOL] | – | – | –
6.2 µg/mL (≈ 14.3 µM) | 2.7 µg/mL (≈ 6.21 µM) | 5.2 µg/mL (≈ 12 µM) | C=CCOc1ccc([C@@H]2CC(=O)c3c(OC)cc(OCC=C)c(CC=C(C)C)c3O2)cc1 [7,4'-DI-O-ALLYLISOXANTHOHUMOL] | – | – | –
– | – | 36.9 µg/mL (≈ 100 µM) | COc1ccc(C2CC(=O)c3c(O)cc(OC)c(CC=C(C)C)c3O2)cc1 (configuration not stated) [7,4'-DI-O-METHYL-8-PRENYLNARINGENIN] | inactive | inactive | –

Further lines, the compound ahead of its results:

SMILES | IC50 [1] | IC50 [2] | IC50 [3] | ID50 [1] | ID50 [2] | ID50 [3]
CC(=O)Oc1ccc(C2CC(=O)c3c(O)cc(OC(C)=O)c(CC=C(C)C)c3O2)cc1 (configuration not stated) [7,4'-DI-O-ACETYL-8-PRENYLNARINGENIN] | 36.1 µg/mL (≈ 85.1 µM) | 37 µg/mL (≈ 87.2 µM) | 28 µg/mL (≈ 66 µM) | – | – | –
CCCCCCCCCCCCCCCC(=O)Oc1ccc(C2CC(=O)c3c(O)cc(OC(=O)CCCCCCCCCCCCCCC)c(CC=C(C)C)c3O2)cc1 (configuration not stated) | – | – | – | inactive | inactive | inactive
CC(C)=CCc1c(O)cc(O)c2c1OC(c1ccc(O)cc1)CC2=O (configuration not stated) [SOPHORAFLAVANONE B] | 33.2 µg/mL (≈ 97.5 µM) | 24.2 µg/mL (≈ 71.1 µM) | 19.4 µg/mL (≈ 57 µM) | – | – | –
COc1cc(O)c(CC=C(C)C)c2c1C(=O)CC(c1ccc(O)cc1)O2 (configuration not stated) [ISOXANTHOHUMOL] | 32.6 µg/mL (≈ 92 µM) | 18.2 µg/mL (≈ 51.4 µM) | 9.4 µg/mL (≈ 26.5 µM) | – | – | –
COc1cc(O)c(CC=C(C)C)c(O)c1C(=O)/C=C/c1ccc(O)cc1 [XANTHOHUMOL] | 3.8 µg/mL (≈ 10.7 µM) | 4.1 µg/mL (≈ 11.6 µM) | 4.7 µg/mL (≈ 13.3 µM) | – | – | –
CCCCCCCCCCCCCCCC(=O)Oc1ccc([C@@H]2CC(=O)c3c(OC)cc(OC(=O)CCCCCCCCCCCCCCC)c(CC=C(C)C)c3O2)cc1 | – | – | – | inactive | inactive | inactive
CCCCCOc1cc(O)c2c(c1CC=C(C)C)OC(c1ccc(O)cc1)CC2=O (configuration not stated) [7-O-PENTYL-8-PRENYLNARINGENIN] | 10 µg/mL (≈ 24.4 µM) | 4.8 µg/mL (≈ 11.7 µM) | 3.9 µg/mL (≈ 9.5 µM) | – | – | –
C=CCOc1ccc(C2CC(=O)c3c(O)cc(OCC=C)c(CC=C(C)C)c3O2)cc1 (configuration not stated) | – | – | – | inactive | inactive | inactive
